Entries after “also recorded” stand apart in the source; their conditions may differ.
Tests used:
acid ceramidase = conditions: cited from earlier work
LNCaP cells = experiment: Cell proliferation; type: cell-based; conditions: B13 for 5 d
How it was run: (§1)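 Cells seeded at 3000–5000/well, exposed to a range of test-compound concentrations for 5 d. Medium swapped for 100 µL phenol-red-free medium, 10 µL of 12 mM MTT stock added, 37 °C 4 h; stopped with 100 µL 10% SDS in 0.01 M HCl, further 4 h at 37 °C; absorbance at 570 nm. Mean ± SEM of n=6 wells, two-sided Student's t test.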

293T cells = experiment: Cell proliferation; type: cell-based
[1] = system: LNCaP, 22Rv1, PC-3, and DU145 cells; experiment: Cell cycle analysis by flow cytometry; type: cell-based; conditions: tested prostate cancer cells, B13 for 3 d
How it was run: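 Cells were grown in ATCC-recommended medium, and after attachment the medium with or without 15 or 30 µM test compound was renewed every 24 h for 3 days. 1 × 10^6 cells were PBS-washed and fixed in 70% ethanol for 1 h at 4 °C. They were stained with propidium iodide/RNase for 30 min in the dark at room temperature. Flow cytometry used 488 nm excitation and 585 nm emission, and G0/G1, S and G2/M percentages were compared with control.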

DU145 cells [2] = experiment: Immunoblotting of cell cycle proteins; type: cell-based
How it was run: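 DU145 cells were treated with or without different concentrations of test compound. Lysates were immunoblotted for CDK2, CDK6, cyclin D1, p27 and tubulin.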

NMT1 = molecular target: T1, NMT1 (Homo sapiens, UniProt P30419); experiment: Fluorescence-based NMT1 enzymatic activity assay; type: biochemical
T1 sequence (P30419 109-496): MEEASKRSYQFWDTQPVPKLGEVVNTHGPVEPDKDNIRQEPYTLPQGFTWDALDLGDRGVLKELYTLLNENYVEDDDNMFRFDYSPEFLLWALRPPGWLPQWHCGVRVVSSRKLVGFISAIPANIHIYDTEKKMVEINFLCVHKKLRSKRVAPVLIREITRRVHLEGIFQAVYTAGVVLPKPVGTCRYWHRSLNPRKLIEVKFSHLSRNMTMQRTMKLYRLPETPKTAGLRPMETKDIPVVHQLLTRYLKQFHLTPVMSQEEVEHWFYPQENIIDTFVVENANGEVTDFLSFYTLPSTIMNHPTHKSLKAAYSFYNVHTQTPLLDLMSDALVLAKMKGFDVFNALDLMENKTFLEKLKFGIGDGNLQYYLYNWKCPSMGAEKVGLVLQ

[3] = system: de novo synthesized Src kinase; experiment: 293T cells expressing doxycycline inducible Src; type: cell-based
How it was run: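 293T-rtTA cells carrying lentiviral TRE/Src(Y529F) in DMEM with 10% FBS; Src induced with or without doxycycline 1 µg/mL plus 0 (DMSO), 15 or 30 µM test compound for 24 h. Lysed in TNE buffer (pH 7.4, protease/phosphatase inhibitors), needle-homogenised, spun 14,000 rpm 10 min (supernatant = cytosol); pellet extracted with 60 mM β-octylglucoside on ice 30 min, spun 14,000 rpm 20 min 4°C (total membrane). Immunoblot: […] antibody, caveolin-1/GAPDH markers.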

PC-3 cells [4] = experiment: Cell proliferation; type: cell-based; conditions: PC-3, B13 for 5 d
How it was run: as §1

Src myristoylation [5] = experiment: Src myristoylation by Click chemistry in PC-3 cells; type: cell-based; conditions: endogenous Src kinase, myristic acid-azide 60 µM
PC-3 cells [6] = experiment: Wound-healing; type: cell-based; conditions: PC-3, 15 µM B13
How it was run: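 PC-3 cells (8×10^5 per well) were grown 24 h to 95% confluence, then scratched with a 1 mL pipette tip. Wells were washed to remove floating cells and refed with fresh medium containing 15 µM test compound. The wound space was imaged daily.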

DU145 cells [7] = experiment: Cell proliferation; type: cell-based; conditions: DU145, B13 for 5 d
How it was run: as §1

Src myristoylation [8] = experiment: Src myristoylation by Click chemistry in SYF1+Src; type: cell-based, mouse; conditions: ectopically expressed Src kinase, SYF1+Src(WT) cells, myristic acid-azide 60 µM
How it was run: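 Mouse SYF1 (Src−/−Yes−/−Fyn−/−) fibroblasts were lentivirally transduced with wild-type Src and grown in DMEM with 2% fatty-acid-free BSA. They were pretreated with test compound at 0, 1, 5, 15 or 30 µM for 2 h, then given 60 µM myristic acid-azide. M-PER lysates underwent Click labelling with 40 µM alkyne-biotin and CuSO4. Myristoyl-Src (60 kDa) was detected with streptavidin-HRP, and total Src and GAPDH by immunoblot.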

PC-3 cells [9] = experiment: Immunoblotting of cell cycle proteins; type: cell-based
[10] = Toxicity in host mice carrying PC-3 xenografts; type: in vivo, SCID mice
pSrc(Y416), pFAK, pAkt = experiment: Immunoblotting of Src signaling in PC-3 total lysates; type: cell-based; conditions: PC-3 cells
PC-3 xenograft tumors = experiment: PC-3 xenograft tumor growth; type: in vivo, SCID mice; conditions: 75 mg/kg i.v. twice a week for 6 weeks
22Rv1 cells [11] = experiment: Transwell invasion assay; type: cell-based; conditions: 22Rv1, 15 µM B13
How it was run: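 22Rv1 cells at about 80% confluence were serum-starved for 24 h, then seeded in Transwell inserts. The top well held medium with 15 µM test compound or DMSO, and the receiver well held 10% FBS. After 48 h, cells were fixed with 3.7% formaldehyde (2 min) then methanol (20 min). Staining was 0.1% crystal violet for 15 min in the dark at room temperature. Non-migrated cells were swabbed off, and migrated cells were imaged and counted.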

SYF1-Src(Y529F) cells = experiment: Soft agar colony formation assay; type: cell-based, mouse
22Rv1 cells [12] = experiment: Cell proliferation; type: cell-based; conditions: 22Rv1, B13 for 5 d
How it was run: as §1

PNT2 normal cells = experiment: Cell proliferation; type: cell-based
PNT2 cells = experiment: Cell cycle analysis by flow cytometry; type: cell-based

## CCCCCCCCCCCCCCN[C@H](CO)[C@H](O)c1ccc([N+](=O)[O-])cc1 [LCL204]
Acid ceramidase
  Inhibition of acid ceramidase relative to B13: higher inhibitory potential than B13

## CCCCCCCCCCCCCC(=O)N[C@H](CO)[C@H](O)c1ccc([N+](=O)[O-])cc1 [B13, N-[(1R,2R)-2-hydroxy-1-(hydroxymethyl)-2-(4-nitrophenyl)ethyl]-tetradecanamide]
LNCaP cells
  Proliferation: less sensitive
293T cells
  Proliferation: did not affect
Acid ceramidase
  Inhibition of acid ceramidase: can inhibit acid ceramidase
[1]
  Cell cycle progression: significantly inhibited
DU145 cells [2]
  Expression of CDK2, cyclin D1 and p27: decreased expression of CDK2 and cyclin D1, increased expression of p27
  Expression of CDK6: decreased expression of CDK6
NMT1
  IC50: 77.6 µM
[3]; Dox 1 µg/ml, 15 and 30 µM B13, 24 h
  De novo synthesized Src-induced signaling: suppression of de novo synthesized Src-induced signaling
[3]; doxycycline induced, membrane fraction
  Non-phosphorylated Src kinase [non-pSrc(Y527)] at the cytoplasmic membrane: reduced
PC-3 cells [4]
  Proliferation: significantly inhibited proliferation; also recorded: significant inhibition
Src myristoylation [5]
  Src myristoylation (myristoyl-Src level): inhibited Src myristoylation
PC-3 cells [6]
  Migration: suppressed
DU145 cells [7]
  Proliferation: significantly inhibited proliferation
Src myristoylation [8]
  Src myristoylation (myristoyl-Src level): inhibited Src myristoylation
PC-3 cells [9]
  Expression of CDK2, cyclin D1 and p27: decreased expression of CDK2 and cyclin D1, increased expression of p27
[10]; 75 mg/kg i.v. twice a week
  Body weight change: no significant changes
  Organs' weight change: no significant changes
[10]; 75 mg/kg i.v. twice a week for 6 weeks
  Pathological toxicity to major organs (liver, kidney, lung; H&E): no observed pathological toxicity
pSrc(Y416), pFAK, pAkt
  Src kinase tyrosine phosphorylation [pSrc(Y416)]: inhibited Src kinase tyrosine phosphorylation
  pFAK and pAkt levels: down-regulation of pFAK and pAkt
PC-3 xenograft tumors
  Size and weight of PC-3 xenograft tumors: significantly inhibited the size and weight
22Rv1 cells [11]
  Invasion: suppressed invasion
SYF1-Src(Y529F) cells
  Src(Y529F)-induced colony formation (transformation): the transformation was inhibited
22Rv1 cells [12]
  Proliferation: significantly inhibited proliferation; also recorded: significant inhibition
PNT2 normal cells
  Proliferation: limited effect
PNT2 cells
  Cell cycle: did not affect the cell cycle

From PMC5732839 (Cancer research, 2017)
